Source: ChEMBL document CHEMBL3526035, “Role of the intestinal peptide transporter PEPT1 in oseltamivir absorption: in vitro and in vivo studies” (Drug Metab Dispos, 2012)

How the values were obtained:
[1] = AUC(0 to 6 hrs) in adult fed Sprague-Dawley rat at 30 mg/kg, po administered as water solution by HPLC-tandem mass spectrometry; assay type: ADME, organism-based; parameters: time < 6 hr, dose 30 mg/kg, route oral; conditions: plasma
Outline: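 Sprague-Dawley males, 7-8 weeks, 243-283 g, jugular-cannulated, 3 days' recovery; fed (chow ad libitum). Single oral dose of 30 mg/kg (free base) at 10 ml/kg; 3 rats/group. Jugular blood taken at 0.25-24 h into K2EDTA with dichlorvos, kept on ice. Plasma analysed by validated LC-MS/MS (0.1-500 μg/l). Noncompartmental analysis; AUC by linear trapezoid, AUC0-∞ extrapolated using λz.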

[2] = Tmax in juvenile fasted Sprague-Dawley rat at 30 mg/kg, po administered as water solution by HPLC-tandem mass spectrometry; assay type: ADME, organism-based; parameters: dose 30 mg/kg, route oral; conditions: in vivo
Outline: (§1)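 Seven-day-old Sprague-Dawley pups, males and females, 15 per group, were gavaged with 30 mg/kg (10 ml/kg). Breast-fed pups stayed with their dams; fasted pups were removed from 8 h predose through 5 h. Cardiac blood was drawn under isoflurane at 0.25, 0.5, 1, 2 and 5 h (composite, n=3/time point), with dichlorvos added. Plasma was analyzed by HPLC-MS/MS and Tmax read graphically.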

[3] = AUC(0 to infinity) in adult fasted Sprague-Dawley rat at 30 mg/kg, po administered as solution in bovine milk by HPLC-tandem mass spectrometry; assay type: ADME, organism-based; parameters: time infinity, dose 30 mg/kg, route oral; conditions: in vivo
Outline: (§2)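 Adult male Sprague-Dawley rats (243-283 g), jugular-cannulated, fasted from 6 h before dosing through the 6-h study. Given 30 mg/kg orally (free base) at 10 ml/kg, n=3/group. Blood sampled at 0.25-6 h into K2EDTA with dichlorvos esterase inhibitor. Plasma assayed by LC-MS/MS (0.1-500 μg/l). Noncompartmental analysis: linear-trapezoid AUC; infinity extrapolation via log-linear terminal λz.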

[4] = AUC(0 to 24 hrs) in healthy human at 150 mg, po administered as single dose by HPLC-tandem mass spectrometry under fasting conditions; assay type: ADME, organism-based; parameters: dose 150 mg, time < 24 hr, route oral; conditions: plasma
Outline: (§3)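 Open-label crossover in 18 healthy volunteers (9 male, 9 female, mean age 26). Each received marketed oseltamivir 150 mg orally, once fasted from midnight and once after a high-fat, high-calorie breakfast, with a 7-10 day washout. Plasma and urine collected over 0-72 h and analysed by HPLC-MS/MS. AUC and Cmax compared after log transformation.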

[5] = Cmax in adult fed Sprague-Dawley rat at 30 mg/kg, po administered as 125 mM aqueous Gly-Sar solution by HPLC-tandem mass spectrometry; assay type: ADME, organism-based; parameters: dose 30 mg/kg, route oral; conditions: in vivo
Outline: (§4)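 Adult cannulated Sprague-Dawley rats, fasted (from 6 h predose) or fed, dosed orally at 30 mg/kg (10 ml/kg), 3 per group. Serial jugular plasma with dichlorvos stabilisation, measured by LC-MS/MS. Cmax read graphically from the concentration-time profile.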

[6] = Renal clearance in healthy human at 150 mg, po administered as single dose by HPLC-tandem mass spectrometry under fed conditions; assay type: ADME, organism-based, Kidney; conditions: in vivo
Outline: (§5)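 Open-label crossover food-effect study in 18 healthy volunteers (9 male, 9 female, mean age 26). Each received a single 150 mg oral dose of the marketed formulation, once fasting from midnight and once after a high-fat, high-calorie breakfast, separated by a 7–10 day washout. Plasma and urine were collected over 0–72 h and assayed by HPLC-MS/MS for oseltamivir and carboxylate.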

[7] = AUC(0 to 5 hrs) in juvenile breast-fed Sprague-Dawley rat at 30 mg/kg, po administered as water solution by HPLC-tandem mass spectrometry; assay type: ADME, organism-based; parameters: time < 5 hr, dose 30 mg/kg, route oral; conditions: plasma
Outline: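 7-day-old Sprague-Dawley pups (9.7-18.9 g, both sexes), 15 per group. Given 30 mg/kg by oral gavage (10 ml/kg); breast-fed pups stayed with dams, fasted pups were removed 8 h before dosing. Blood taken by cardiac puncture under isoflurane at 0.25, 0.5, 1, 2 and 5 h, n=3 per time point (composite design). Dichlorvos-treated plasma assayed by LC-MS/MS; AUC0-5h by noncompartmental analysis.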

[8] = Drug uptake in CHOK1 cells expressing human PEPT1 at 5 to 100 uM after 10 mins by HPLC coupled with radiodetection analysis; assay type: ADME, cell-based, Cricetulus griseus; conditions: chinese hamster, cho-k1, 10 min
[9] = Tmax in adult fed Sprague-Dawley rat at 30 mg/kg, po administered as water solution by HPLC-tandem mass spectrometry; assay type: ADME, organism-based; parameters: dose 30 mg/kg, route oral; conditions: in vivo
Outline: (§6)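 Cannulated adult male Sprague-Dawley rats with chow ad libitum, 3 per vehicle, were given oral 30 mg/kg (10 ml/kg). Plasma analysis was by HPLC-MS/MS, with Tmax taken graphically from concentration-time profiles.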

[10] = Tmax in juvenile fasted Sprague-Dawley rat at 30 mg/kg, po administered as solution in bovine milk by HPLC-tandem mass spectrometry; assay type: ADME, organism-based; parameters: dose 30 mg/kg, route oral; conditions: in vivo; outline: as §1
[11] = Terminal half life in healthy human at 150 mg, po administered as single dose by HPLC-tandem mass spectrometry under fasting conditions; assay type: ADME, organism-based; conditions: in vivo, read-out: beta t1/2 (converted); outline: as §5
[12] = Tmax in juvenile breast-fed Sprague-Dawley rat at 30 mg/kg, po administered as water solution by HPLC-tandem mass spectrometry; assay type: ADME, organism-based; parameters: dose 30 mg/kg, route oral; conditions: in vivo; outline: as §1
[13] = Drug uptake in CHOK1 cells expressing human PEPT1 at pH 6 by HPLC coupled with radiodetection analysis; assay type: ADME, cell-based, Cricetulus griseus; conditions: chinese hamster, cho-k1, pH 6
Outline: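 Accumulation of [14C]oseltamivir or its carboxylate in CHO-PEPT1 versus CHO-K1 cells. Conditions varied: KH buffer (with MES) or Hanks' balanced salt solution, pH 5 or 6 readjusted after substrate addition, 30 s to 15 min at 37°C. Uptake was quenched with ice-cold PBS-BSA, followed by Triton X-100 lysis, scintillation counting, and BCA protein normalization. HPLC-radiodetection checked ester stability.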

[14] = AUC(0 to 6 hrs) in adult fasted Sprague-Dawley rat at 30 mg/kg, po administered as water solution by HPLC-tandem mass spectrometry; assay type: ADME, organism-based; parameters: time < 6 hr, dose 30 mg/kg, route oral; conditions: plasma; outline: as §2
[15] = Cmax in healthy human at 150 mg, po administered as single dose by HPLC-tandem mass spectrometry under fasting conditions; assay type: ADME, organism-based; parameters: dose 150 mg, route oral; conditions: in vivo; outline: as §3
[16] = Tmax in healthy human at 150 mg, po administered as single dose by HPLC-tandem mass spectrometry under fed conditions; assay type: ADME, organism-based; conditions: in vivo; outline: as §5
[17] = Cmax in adult fasted Sprague-Dawley rat at 30 mg/kg, po administered as solution in bovine milk by HPLC-tandem mass spectrometry; assay type: ADME, organism-based; parameters: dose 30 mg/kg, route oral; conditions: in vivo; outline: as §4
[18] = Tmax in adult fed Sprague-Dawley rat at 30 mg/kg, po administered as solution in bovine milk by HPLC-tandem mass spectrometry; assay type: ADME, organism-based; parameters: dose 30 mg/kg, route oral; conditions: in vivo; outline: as §6

| SMILES | AUC(0-t) at 6 h [1] | Tmax [2] | AUC(0-inf) [3] | AUC(0-t) at 24 h [4] | Cmax [5] | CL renal [6] | AUC(0-t) at 5 h [7] | Drug uptake [8] | Tmax [9] | Tmax [10] | half-life [11] | Tmax [12] | Drug uptake [13] | AUC(0-t) at 6 h [14] | Cmax [15] | Tmax [16] | Cmax [17] | Tmax [18] |
| --- | --- | --- | --- | --- | --- | --- | --- | --- | --- | --- | --- | --- | --- | --- | --- | --- | --- | --- |
| CCC(CC)O[C@@H]1C=C(C(=O)O)C[C@H](N)[C@H]1NC(C)=O [OSELTAMIVIR CARBOXYLATE] | 3540 ng·h/mL | 2 h | 6300 ng·h/mL | 5540 ng·h/mL | 693 ng/mL | 218 mL/min | 5070 ng·h/mL | Active | 0.75 h | 5 h | 6.87 h | 5 h | Active | 5910 ng·h/mL | 551 ng/mL | 5.42 h | 1630 ng/mL | 0.75 h |
| CCOC(=O)C1=C[C@@H](OC(CC)CC)[C@H](NC(C)=O)[C@@H](N)C1 [OSELTAMIVIR] | 2200 ng·h/mL | 0.5 h | 3060 ng·h/mL | 238 ng·h/mL | 926 ng/mL | 385 mL/min | 20300 ng·h/mL | Active | 0.41 h | 1 h | 1.61 h | 1 h | Active | 2680 ng·h/mL | 124 ng/mL | 2.06 h | 1630 ng/mL | 0.41 h |
